Data set [1] deals with Mus musculus. Put plainly: Acute toxicity in Balb/C mouse assessed as change in body weight at 2.5 to 12.5 mg/kg, ip administered BID for 5 days measured 48 hrs after last dose. The format is organism-based. As to conditions: in vivo. On the set-up: dose 2.5-12.5 mg/kg, route intraperitoneal. In outline:
(§1)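 Male Balb/c mice aged 6–8 weeks, n=4 per group, dosed i.p. with compound suspended in PBS and filter sterilized, 10 ul/g body weight. Body weight tracked throughout the live phase. Under isoflurane anaesthesia, terminal cardiac-puncture bleed; serum taken for transaminases and other chemistries. Sacrifice by cervical dislocation 48 h after last dose, with liver and spleen weighed at necropsy. Kidneys examined by histopathology.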

In data set [2] the test system is Mus musculus. The data set is described as follows: Acute toxicity in Balb/C mouse assessed as change in organ weight at 2.5 to 12.5 mg/kg, ip administered BID for 5 days measured 48 hrs after last dose. Type of data set: organism-based. On the set-up: dose 2.5-12.5 mg/kg, route intraperitoneal. The settings on record: in vivo. In outline:
as §1

Data set [3] deals with Mus musculus. The data set is described as follows: Acute toxicity in Balb/C mouse assessed as change in serum chemistry at 2.5 to 12.5 mg/kg, ip administered BID for 5 days measured 48 hrs after last dose. The format is organism-based. On the set-up: dose 2.5-12.5 mg/kg, route intraperitoneal. As to conditions: in vivo. The method in brief: as §1
Data set [4] has as its system Mus musculus. The data set is described as follows: Inhibition of PTEN expression in Balb/C mouse kidney assessed as increase in mRNA levels at 2.5 to 12.5 mg/kg, ip administered BID for 5 days measured 48 hrs after last dose […]. Type of data set: functional, organism-based. In outline: (§2)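 Male Balb/c mice, n=4 per group, dosed i.p. in PBS and sacrificed 48 h after last dose. Liver, kidney and adipose tissue homogenised at once in 4 M guanidine isothiocyanate, 25 mM EDTA, 50 mM Tris-HCl pH 6. RNA purified on columns and run by fluorescence-based quantitative RT-PCR. Target transcript levels normalised to cyclophilin A and expressed relative to saline-treated controls.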
On the technique in general: Immunoblotting shows a protein as a band on a membrane.

In data set [5] the test system is Mus musculus. Put plainly: Inhibition of PTEN expression in Balb/C mouse adipose tissue assessed as increase in mRNA levels at 2.5 to 12.5 mg/kg, ip administered BID for 5 days measured 48 hrs after last dose by […]. Type of data set: functional, organism-based. In outline: as §2
Data set [6] deals with Mus musculus. Put plainly: Inhibition of PTEN expression in Balb/C mouse liver assessed as increase in mRNA levels at 2.5 to 12.5 mg/kg, ip administered BID for 5 days measured 48 hrs after last dose […]. The format is functional, organism-based. The method in brief: as §2
The test system of the next data set is BCL1. The data set is described as follows: Inhibition of PTEN expression in mouse BCL1 cells after 62 hrs by Western blotting. Type of data set: functional, cell-based. The settings on record: BCL1, 62 h. In outline: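 BCL1 cells were grown in DMEM with 10% FBS at 37 °C, 5% CO2. Compound was delivered to 2×10^6 cells by electroporation (200 V, 1000 uF, 13 ohms), and cells were harvested 62 h later. Western blot of RIPA lysates used rabbit anti-PTEN and anti-CD40 (1:1000) with HRP secondary and ECL detection. PTEN was normalized to CD40. n=3, mean ± SD.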

The test system of data set [7] is Mus musculus. Put plainly: Toxicity in Balb/C mouse assessed as change in body weight at 25 mg/kg, ip administered thrice a week for 2 weeks measured 48 hrs after last dose. Set-up: dose 25 mg/kg, route intraperitoneal. The settings on record: in vivo. Type of data set: organism-based. In outline: (§3)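 Male Balb/c mice, 6–8 wk, n=4/group, received compound i.p. in PBS (10 ul/g) 3x/wk for 2 wk. Body weight was monitored throughout. At 48 h after the last dose, mice were anesthetized with isoflurane and bled by cardiac puncture. Serum AST, ALT, BUN, bilirubin, glucose and triglycerides were compared with the saline group. ALT rise below 2x normal was counted as absent.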

For data set [8], the system named is Mus musculus. The data set is described as follows: Toxicity in Balb/C mouse assessed as change in serum AST levels at 25 mg/kg, ip administered thrice a week for 2 weeks measured 48 hrs after last dose. The format is organism-based. On the set-up: dose 25 mg/kg, route intraperitoneal. The settings on record: in vivo. The method in brief: as §3
For data set [9], the system named is Mus musculus. Put plainly: Toxicity in Balb/C mouse assessed as change in serum ALT levels at 25 mg/kg, ip administered thrice a week for 2 weeks measured 48 hrs after last dose. The format is organism-based. Set-up: dose 25 mg/kg, route intraperitoneal. The settings on record: in vivo. The method in brief: as §3
The subject of data set [10] is Mus musculus. Put plainly: Toxicity in Balb/C mouse assessed as change in blood urea nitrogen levels at 25 mg/kg, ip administered thrice a week for 2 weeks measured 48 hrs after last dose. Type of data set: organism-based. On the set-up: dose 25 mg/kg, route intraperitoneal. As to conditions: in vivo. The method in brief:
as §3

Data set [11] concerns Mus musculus. Put plainly: Toxicity in Balb/C mouse assessed as change in serum bilirubin levels at 25 mg/kg, ip administered thrice a week for 2 weeks measured 48 hrs after last dose. The format is organism-based. On the set-up: dose 25 mg/kg, route intraperitoneal. The settings on record: in vivo. In outline:
as §3

Data set [12] relates to Mus musculus. The data set is described as follows: Toxicity in Balb/C mouse assessed as change in serum glucose levels at 25 mg/kg, ip administered thrice a week for 2 weeks measured 48 hrs after last dose. The format is organism-based. On the set-up: dose 25 mg/kg, route intraperitoneal. As to conditions: in vivo. The method in brief: as §3
Data set [13] deals with Mus musculus. The data set is described as follows: Toxicity in Balb/C mouse assessed as change in serum triglyceride levels at 25 mg/kg, ip administered thrice a week for 2 weeks measured 48 hrs after last dose. The format is organism-based. On the set-up: dose 25 mg/kg, route intraperitoneal. The settings on record: in vivo. In outline:
as §3

The subject of data set [14] is Mus musculus. Put plainly: Inhibition of PTEN expression in Balb/C mouse liver at 25 mg/kg, ip administered thrice a week for 2 weeks measured 48 hrs after last dose by Western blot analysis. Set-up: dose 25 mg/kg. Type of data set: functional, organism-based. The method in brief:
(§4)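 Male Balb/c mice, 6–8 wk, n=4/group, dosed i.p. in PBS 3x/wk for 2 wk and killed 48 h after the last dose. Tissue was homogenized in RIPA buffer with protease inhibitors, and protein was measured by Lowry assay. Lysates were run on 10% PAGE and blotted to PVDF. Blots were probed with rabbit anti-PTEN (1:1000) and HRP anti-rabbit (1:2500), with ECL detection.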

Data set [15] relates to Mus musculus. The data set is described as follows: Inhibition of PTEN expression in Balb/C mouse kidney at 25 mg/kg, ip administered thrice a week for 2 weeks measured 48 hrs after last dose by Western blot analysis. The format is functional, organism-based. On the set-up: dose 25 mg/kg. The method in brief: as §4
Data set [16] concerns Mus musculus. Put plainly: Inhibition of PTEN expression in Balb/C mouse white adipose tissue assessed as reduction of full length transcript at 25 mg/kg, ip administered thrice a week for 2 weeks measured 48 hrs after last dose […]. The format is functional, organism-based. Set-up: dose 25 mg/kg.
The test system of data set [17] is Mus musculus. Put plainly: Inhibition of PTEN expression in Balb/C mouse white adipose tissue assessed as upregulation of isoform lacking exon at 25 mg/kg, ip administered thrice a week for 2 weeks measured 48 hrs after last dose […]. Type of data set: functional, organism-based. Set-up: dose 25 mg/kg.

The source made the active and inactive calls. The calls are words filed in the database; no cut-off is given here.

Usually IC50 stands for the point on the concentration scale where inhibition reaches its midpoint. Low values mean greater potency, high ones weaker potency.

Turning to `Cc1cn(CC(=O)N(CCNC(=O)CN(CCNC(=O)[C@H](CCCNC(=N)N)N(CCNC(=O)[C@H](CCCNC(=N)N)NC(=O)[C@H](CCCCNC(=N)N)NC(=O)[C@H](Cc2ccccc2)NC(=O)[C@H](CCCCNC(=N)N)NC(=O)[C@H](CCCCNC(=N)N)NC(=O)[C@H](CCCCNC(=N)N)NC(=O)[C@H](C)NC(=O)[C@H](CCCNC(=N)N)NC(=O)[C@H](CCCCNC(=N)N)NC(=O)[C@H](Cc2ccccc2)NC(=O)[C@H](C)NC(=O)[C@H](CCCNC(=N)N)NC(=O)[C@H](CCCCNC(=N)N)NC(=O)CN)C(=O)Cn2cc(C)c(=O)[nH]c2=O)C(=O)Cn2ccc(N)nc2=O)CC(=O)NCCN(CC(=O)NCCN(CC(=O)NCCN(CC(=O)NCCN(CC(=O)NCCN(CC(=O)NCCN(CC(=O)NCCN(CC(=O)NCCN(CC(=O)NCCN(CC(=O)NCCN(CC(=O)NCCN(CC(=O)NCCN(CC(=O)NCCN(CC(=O)N[C@@H](CCCCN)C(N)=O)C(=O)Cn2cnc3c(N)ncnc32)C(=O)Cn2ccc(N)nc2=O)C(=O)Cn2cnc3c(N)ncnc32)C(=O)Cn2cc(C)c(=O)[nH]c2=O)C(=O)Cn2ccc(N)nc2=O)C(=O)Cn2cc(C)c(=O)[nH]c2=O)C(=O)Cn2cnc3c(N)ncnc32)C(=O)Cn2ccc(N)nc2=O)C(=O)Cn2cnc3c(N)ncnc32)C(=O)Cn2ccc(N)nc2=O)C(=O)Cn2cnc3c(=O)[nH]c(N)nc32)C(=O)Cn2cnc3c(N)ncnc32)C(=O)Cn2ccc(N)nc2=O)c(=O)[nH]c1=O`, the Activity entry in the data set with Mus musculus [1], in the data set with Mus musculus [2] and with Mus musculus [3] was “Non-toxic” throughout. Further, the outcome with Mus musculus [4], with Mus musculus [5] and with Mus musculus [6] was inactive.

As for `COCCO[C@@H]1[C@H](OP(=O)(S)OC[C@H]2O[C@@H](n3cc(C)c(=O)[nH]c3=O)C[C@@H]2OP(=O)(S)OC[C@H]2O[C@@H](n3cnc4c(=O)[nH]c(N)nc43)[C@H](OCCOC)[C@@H]2OP(=O)(S)OC[C@H]2O[C@@H](n3ccc(N)nc3=O)[C@H](OCCOC)[C@@H]2OP(=O)(S)OC[C@H]2O[C@@H](n3cc(C)c(=O)[nH]c3=O)C[C@@H]2OP(=O)(S)OC[C@H]2O[C@@H](n3cnc4c(N)ncnc43)[C@H](O)[C@@H]2OP(=O)(S)OC[C@H]2O[C@@H](n3cnc4c(=O)[nH]c(N)nc43)[C@H](O)[C@@H]2OP(=O)(S)OC[C@H]2O[C@@H](n3ccc(N)nc3=O)[C@H](O)[C@@H]2OP(=O)(S)OC[C@H]2O[C@@H](n3ccc(N)nc3=O)[C@H](O)[C@@H]2OP(=O)(S)OC[C@H]2O[C@@H](n3cc(C)c(=O)[nH]c3=O)C[C@@H]2OP(=O)(S)OC[C@H]2O[C@@H](n3ccc(N)nc3=O)[C@H](O)[C@@H]2OP(=O)(S)OC[C@H]2O[C@@H](n3cc(C)c(=O)[nH]c3=O)C[C@@H]2OP(=O)(S)OC[C@H]2O[C@@H](n3cnc4c(=O)[nH]c(N)nc43)[C@H](O)[C@@H]2OP(=O)(S)OC[C@H]2O[C@@H](n3cnc4c(=O)[nH]c(N)nc43)[C@H](O)[C@@H]2OP(=O)(S)OC[C@H]2O[C@@H](n3cnc4c(N)ncnc43)[C@H](O)[C@@H]2OP(=O)(S)OC[C@H]2O[C@@H](n3cc(C)c(=O)[nH]c3=O)C[C@@H]2OP(=O)(S)OC[C@H]2O[C@@H](n3cc(C)c(=O)[nH]c3=O)C[C@@H]2OP(=O)(S)OC[C@H]2O[C@@H](n3cc(C)c(=O)[nH]c3=O)C[C@@H]2OP(=O)(S)OC[C@H]2O[C@@H](n3cnc4c(=O)[nH]c(N)nc43)[C@H](OCCOC)[C@@H]2OP(=O)(S)OC[C@H]2O[C@@H](n3cnc4c(N)ncnc43)[C@H](OCCOC)[C@@H]2O)[C@@H](CO)O[C@H]1n1ccc(N)nc1=O` (stereo partly drawn), it took 3.2 µM to reach half-maximal inhibition in the data set on BCL1 (IC50). Moreover, the Activity result in the data set on Mus musculus [7], with Mus musculus [8], in the data set with Mus musculus [9], in the data set on Mus musculus [10], in the data set on Mus musculus [11] and in the data set with Mus musculus [12] was “Non-toxic” each time. For the same compound, the Activity result with Mus musculus [13] is reported as “Non-toxic”. Also, the outcome in the data set with Mus musculus [14], in the data set with Mus musculus [16] and in the data set on Mus musculus [17] was Active. The inhibition entry in the data set on Mus musculus [15] was “inactive”.

These data come from ChEMBL document CHEMBL1155469, “Peptide nucleic acids conjugated to short basic peptides show improved pharmacokinetics and antisense activity in adipose tissue” (J Med Chem, 2010).
